Screens: PubChem BioAssay, several laboratories
The list is not random: actives were taken first. Their share in the collection is about 1.8%.
Bfl-1 A1 inh: inhibitors of the anti-apoptotic protein A1, read as caspase activation | 330,000 compounds, 0.066% hits | MEF A1-2A-BIM cells, Caspase-Glo 3/7 luminescence, 3 h; percent of clofoctol response, vehicle zero | caspase activation, % (test concentration not listed) | AID 2462;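 active = over half of replicate activation scores above 10%, or exactly half above 10 with the replicate mean above 10; inconclusive = replicate mean below 10 yet half the replicates above 10; inactive = over half of replicates below 10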
ATG4B inh: inhibitors of human ATG4B cysteine protease | Q9Y4P1 | 340,000 compounds, 0.51% hits | inhibition, % at 8.33 µM | AID 504462 | ATG4B cleavage of LC3-PLA2, NBD-HPC fluorescence, 1 h; in the data active = inhibition above about 40%
AI-2 QS modul: Vibrio harveyi AI-2 quorum sensing modulation; Vibrio harveyi JMH597 AI-2 luminescence/OD600 ratio, 9 h; active compounds read low; strain lacks LuxN and CqsS sensors; 0 = neutral-control median; activity change, % at 7.5 µM; 300,000 compounds, 0.4% hits; AID 2094; in the data active = activity change below about -75%, passing the limit was not always enough; inconclusive = no clear call, values can overlap the other calls;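 note: luminescence divided by OD600 gain over 9 h not by final OD600 alone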
HDAC3 inhib: human HDAC3 inhibition | recombinant HDAC3, fluorogenic peptide/trypsin coupled, fluorescence | AID 2718 | 320,000 compounds, 0.15% hits | O15379 | inhibition, % at 8.3 µM; in the data active = inhibition above about 26%, passing the limit was not always enough; inconclusive = no clear call, values can overlap the other calls
HKDC1 inhibitor: blocks human hexokinase HKDC1 activity; Q2TB90; recombinant HKDC1, G6PDH/diaphorase resazurin coupled fluorescence; AID 493160; inhibition, % at 20 µM; 340,000 compounds, 0.16% hits;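 active = inhibition above about 35% when tested at 20 µM, limit read from the data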
Target sequence (Q2TB90 whole entry, looked up): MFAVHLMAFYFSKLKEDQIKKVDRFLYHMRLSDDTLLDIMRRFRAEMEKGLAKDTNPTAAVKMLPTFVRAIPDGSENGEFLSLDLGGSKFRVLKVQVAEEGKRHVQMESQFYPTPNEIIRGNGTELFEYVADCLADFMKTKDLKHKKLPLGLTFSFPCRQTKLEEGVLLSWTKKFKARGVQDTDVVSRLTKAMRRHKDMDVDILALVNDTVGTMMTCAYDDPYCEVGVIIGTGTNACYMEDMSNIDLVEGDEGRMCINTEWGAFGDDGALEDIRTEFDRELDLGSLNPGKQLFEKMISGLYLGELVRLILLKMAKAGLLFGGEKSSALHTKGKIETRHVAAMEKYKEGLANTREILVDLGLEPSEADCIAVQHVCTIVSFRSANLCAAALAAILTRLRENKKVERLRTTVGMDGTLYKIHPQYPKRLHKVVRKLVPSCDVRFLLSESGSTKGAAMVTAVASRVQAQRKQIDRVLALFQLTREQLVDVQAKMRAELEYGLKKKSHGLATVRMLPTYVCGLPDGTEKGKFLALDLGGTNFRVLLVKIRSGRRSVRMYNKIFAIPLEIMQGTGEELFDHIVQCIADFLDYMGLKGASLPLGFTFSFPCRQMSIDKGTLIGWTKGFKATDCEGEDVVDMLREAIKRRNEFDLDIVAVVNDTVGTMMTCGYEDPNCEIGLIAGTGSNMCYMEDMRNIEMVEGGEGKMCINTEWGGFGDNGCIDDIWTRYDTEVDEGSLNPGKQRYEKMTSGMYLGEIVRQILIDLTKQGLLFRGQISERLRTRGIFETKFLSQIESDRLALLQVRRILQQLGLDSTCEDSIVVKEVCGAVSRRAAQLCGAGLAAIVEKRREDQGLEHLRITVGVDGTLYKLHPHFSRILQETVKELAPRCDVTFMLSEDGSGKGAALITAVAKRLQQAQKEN
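Test system: HK5 enzyme. Quantity: 5 µg/mL HK5 final. Reagent: glucose and ATP substrates. Schedule: 90 min reaction incubation at room temperature, dark. Technique: resazurin-to-resorufin fluorescence via G6PDH and diaphorase coupling, 525/613 nm. Control set: DMSO wells with and without enzyme mix.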
LANA-H2A inh: blocks KSHV LANA binding to histone H2A/H2B; cell-free LANA-H2A/H2B peptide, fluorescence polarization; Q9QR71; inhibition, % (concentration not given with the values); 320,000 compounds, 0.6% hits; in the data active = inhibition mostly above about 10%, no sharp cut-off; inactive = mostly below about 6.7%
ATG4B confirm: confirmation of human ATG4B inhibitors; ATG4B protease fluorescent substrate cleavage assay; inhibition, % at 8.33 µM; shares compounds with ATG4B inh; 320 compounds, 92% hits; in the data active = inhibition above about 39%
PLA2 counter: counter-screen for ATG4B inhibitors: human phospholipase A2; shares compounds with ATG4B inh; purified PLA2, NBD-C6-HPC fluorescence, 45 min; inhibition, % at 8.33 µM; 1,600 compounds, 66% hits; in the data active = inhibition above about 50%
Each line names hits and unclear results; the compound was inactive in the other large screens (follow-up assays come after a bar, where shown).

COc1cc(OC)c(C2CC(=O)N3CN(c4ccc(C)cc4)CSC3=C2C#N)cc1OC (stereo not given)	none
COc1ccc(-c2ccc(C#N)c(SCC(=O)Nc3sc4c(c3C#N)CCC4)n2)cc1OC	ATG4B inh 73 | ATG4B confirm 84 | PLA2 counter inactive
Cc1ccc(C(=O)NC(=S)Nc2ccccc2N2CCCC2)cc1[N+](=O)[O-]	ATG4B inh 42 | PLA2 counter inactive
O=C(NCc1cccc(Cl)c1)c1ccc(CS(=O)Cc2ccc(Cl)cc2)o1 (stereo not given)	ATG4B inh 60 | PLA2 counter 63
Cc1ccccc1N1C(=O)CN(Cc2sccc2C)C1=S	ATG4B inh 65.2 | PLA2 counter 78.9
CC(=O)Nc1cc(C)ns1	none (no result: Bfl-1 A1 inh, AI-2 QS modul, HDAC3 inhib, LANA-H2A inh)
CCOc1ccccc1NC(=O)c1cc(C(=O)c2cc(Br)ccc2O)coc1=N	ATG4B inh 55.8 | PLA2 counter 56.8
Cc1cccc(S(=O)(=O)Nc2nc3ccccc3nc2NCc2ccc3c(c2)OCO3)c1	none
CCOc1ccccc1N1CCN(C2=C(NS(=O)(=O)c3cccs3)C(=O)c3ccccc3C2=O)CC1	ATG4B inh 57.4 | PLA2 counter 65.3
CCCCNC(=S)NNC(=O)c1ccco1	none
O=C(O)CC/C(=C\c1ccc(Cl)c([N+](=O)[O-])c1)c1nc2ccccc2s1	ATG4B inh 49.0 (no result: HDAC3 inhib, LANA-H2A inh) | ATG4B confirm 63.5 | PLA2 counter inactive
Cc1nc(NC(=O)c2ccccc2)sc1-c1csc(NCc2ccccc2)n1	ATG4B inh 45 | PLA2 counter 66
COc1ccc(N/C(=C2\CCCC2=O)C2CCCCC2)cc1	ATG4B inh 55.8 | PLA2 counter 59.7
COc1ccc([N+](=O)[O-])cc1NCC(=O)Nc1cccc(S(=O)(=O)N2CCCC2)c1	none (no result: Bfl-1 A1 inh, AI-2 QS modul, HDAC3 inhib, LANA-H2A inh)
COc1ccc(C2=NNC(c3cccs3)=Nc3ccc(OC)cc32)cc1	ATG4B inh 55 | PLA2 counter 60
CC1CCc2sc(C(=O)N3CCC(C(N)=O)CC3)cc2C1 (stereo not given)	ATG4B inh 43 (no result: AI-2 QS modul) | ATG4B confirm 66 | PLA2 counter inactive
CC(C)CN(C(=O)COc1ccc(Br)cc1C=O)C1CCS(=O)(=O)C1 (stereo not given)	ATG4B inh 45 | PLA2 counter 53
CN(C)C(CNC(=O)C1CCN(S(=O)(=O)c2cc(Cl)ccc2Cl)CC1)Cc1ccccc1 (stereo not given)	none (no result: Bfl-1 A1 inh, AI-2 QS modul, HDAC3 inhib, LANA-H2A inh)
O=Nc1c(O)[nH]c2ccc(Cl)c(Cl)c12	none (no result: Bfl-1 A1 inh, AI-2 QS modul, HDAC3 inhib, LANA-H2A inh)
O=C(N/N=C/c1ccc(-c2ccc(Cl)c(C(=O)O)c2)o1)c1cc2c(ccc3ccccc32)o1	ATG4B inh 42.4 | PLA2 counter 63.1
CCOC(=O)c1cc(-c2c(Cl)cccc2Cl)no1	ATG4B inh 50.1 | PLA2 counter inactive
COc1cccc(CNC(=O)COC(=O)C23CC4CC(CC(Cl)(C4)C2)C3)c1	none (no result: AI-2 QS modul)
O=C1CN(c2nc(-c3cccs3)nc3sc4c(c23)CCCC4)CCN1	ATG4B inh 76 | PLA2 counter 87
Cc1cccc(C)c1NC(=O)COC(=O)c1c2c(nc3ccccc13)/C(=C\c1ccc3c(c1)OCO3)CCC2	ATG4B inh 44, LANA-H2A inh 63 (no result: AI-2 QS modul) | PLA2 counter inactive
COc1ccc(-c2cc(C(=O)N3CCc4ccccc4C3)no2)cc1	none
CC(C)c1ccc(/C=C/C(=O)N2CCc3ccccc3C2)cc1	ATG4B inh 59 | PLA2 counter 63
NC(=O)CSc1nnc(CNc2cccc(Cl)c2)n1CCc1ccccc1	ATG4B inh 49.3 | PLA2 counter 66.3
CCC[C@H]1NC(=O)[C@H](C)N(C)C(=O)C(C)(C)C(=O)C(C)NC(=O)[C@H](Cc2ccc(OC)cc2)N(C)C(=O)[C@H](C(C)C)N(C)C(=O)CNC(=O)[C@H](CC(C)C)N(C)C(=O)CNC(=O)[C@H]([C@@H](C)CC)OC(=O)[C@H]1C (stereo not given in full)	none (no result: Bfl-1 A1 inh, AI-2 QS modul, HDAC3 inhib, LANA-H2A inh)
C/C(=N\Nc1ccc([N+](=O)[O-])cc1)c1ccc(O)cc1	none
Cc1ccccc1CSc1ccc(-c2ccc3c(c2)OCO3)nn1	ATG4B inh 44.6 | PLA2 counter inactive
O=C(CN1C(=O)COc2ccccc21)NCCCN1CCc2ccccc2C1	ATG4B inh 75.6 | PLA2 counter inactive
CS(=O)(=O)N1CCC(C(=O)N2CCN(c3ccc(F)cc3)CC2)CC1	none
COc1ccc(N(CC(=O)NCCSC2CCCCC2)S(=O)(=O)c2ccccc2)cc1OC	none
COc1ccc(OC)c(-c2cc(C(=O)N3CCc4ccccc4C3)no2)c1	ATG4B inh 49 | PLA2 counter 56
CC(OC(=O)c1c2c(nc3ccccc13)/C(=C\c1ccc3c(c1)OCO3)CCC2)C(=O)Nc1ccc(S(N)(=O)=O)cc1 (stereo not given)	none (no result: Bfl-1 A1 inh, AI-2 QS modul, HDAC3 inhib, LANA-H2A inh)
CCN(c1ccc(OC)cc1)S(=O)(=O)N1CCCC(C(=O)NCc2ccccc2Br)C1 (stereo not given)	ATG4B inh 57.4 | PLA2 counter 57.9
CC(=O)Nc1ccc(NC(=O)COC(=O)CCNS(=O)(=O)c2c(Cl)cccc2Cl)cc1	none (no result: Bfl-1 A1 inh, AI-2 QS modul, HDAC3 inhib, LANA-H2A inh)
Brc1csc(C=Nc2ccc3c(c2)OCCOCCOCCOCCO3)c1	none
Fc1ccc(F)c(C2=NNC(=Nc3ccccc3F)SC2)c1	none
COCC(C)OC(=O)/C(C#N)=C\c1coc2ccc(C)cc2c1=O (stereo not given)	ATG4B inh 61.8 (no result: AI-2 QS modul) | PLA2 counter inactive
Fc1cccc(CSc2ccc(-c3ccc4c(c3)OCO4)nn2)c1	none
Oc1c(Cl)cc(Cl)cc1C=Nc1ccc2c(c1)OCCO2	ATG4B inh 48 | ATG4B confirm 54 | PLA2 counter inactive
N#Cc1cc2c(nc1SCC(=O)Nc1sc3c(c1C#N)CCC3)CCC2	none
O=C(CNCCc1ccc(Cl)cc1Cl)NCc1ccco1	ATG4B inh 41 | ATG4B confirm 66 | PLA2 counter inactive
O=C(N/N=C/c1coc2ccccc2c1=O)c1cccc([N+](=O)[O-])c1	ATG4B inh 46 | PLA2 counter inactive
CCCCNc1ccc2c(c1)C1CC2CCN1C(=O)OCc1ccccc1 (stereo not given)	none (no result: Bfl-1 A1 inh, AI-2 QS modul, HDAC3 inhib, LANA-H2A inh)
Cc1c(Cl)cccc1NC(=S)N1CCCN(Cc2ccccc2F)C1	ATG4B inh 64 | PLA2 counter 56
O=C(O)COc1ccc(=O)n(-c2ccccc2)n1	none
Cc1onc(-c2c(Cl)cccc2Cl)c1C(=O)OCC(=O)c1ccccc1	none
CCOc1ccc(C(=O)Nc2cccc(C(=O)O)c2C)cc1Cl	none
CCOC(=O)c1ccc(N2C(=O)Cc3ccccc3C2=O)cc1	none
CN(C)c1nc(=NCc2cccs2)ss1	none (no result: Bfl-1 A1 inh, AI-2 QS modul, HDAC3 inhib, LANA-H2A inh)
CCCOc1ccc(-c2nc(SCc3ccccc3)[nH]c(=O)c2C#N)cc1OC	ATG4B inh 52.4 | PLA2 counter 85.0
